The source made the active and inactive calls. The rule behind the calls is not given here.
How the values were obtained:
[1] = Decrease in triglyceride accumulation in mouse 3T3L1 cells at 10 uM for 3 days oil red O staining based microscopic analysis; type: functional, cell-based; settings: 3T3-L1
In short: (§1)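 3T3-L1 cells differentiated from 2 days post-confluence with IBMX/dexamethasone/insulin cocktail for 3 days, then insulin medium to Day 6. Compounds at 1 and 10 µM added Day 0 for 3 days. Triglyceride read on Day 6 with Oil Red O (formaldehyde fixation, 30 min stain, isopropanol extraction, OD 510 nm); n = 3.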

[2] = Decrease in triglyceride level in mouse 3T3L1 cells during all developmental stages at 0.5 uM for 9 days; type: functional, cell-based; settings: 3T3-L1
In short: (§2)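 During 3T3-L1 differentiation with compound present (0.5 µM, or 5 µM for one compound), cells were collected and counted every day and triglyceride content was measured by TG assay.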

[3] = system: 3T3-L1; assay: Inhibition of cell differentiation in mouse 3T3L1 cells assessed as delayed time point of cell contact inhibition at 0.5 uM for 9 days; type: functional
In short: (§3)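 3T3-L1 preadipocytes were induced to differentiate (IBMX/dexamethasone/insulin for 3 days, then insulin) with compound added from day 0 at 0.5 or 5 µM; DMSO vehicle served as control. Cells were collected and counted every day to follow proliferation and to find when contact inhibition resumed.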

[4] = system: HepG2; assay: Decrease in cholesterol level in human HepG2 cells at 1 uM after 24 hrs by […] assay in presence of 0.5 mM oleic acid sodium; type: functional
In short: (§4)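 HepG-2 cells seeded, then after 24 h exposed to 0.5 mM oleic acid sodium plus compound (1 µM; dose series up to 10 µM) for 24 h, DMSO vehicle. Cells lysed in 0.2% Triton X-100 for 1 h, sonicated, centrifuged. Triglyceride measured by GPO-POD kit and cholesterol by kit, both normalized to BCA protein; n = 3.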

[5] = Downregulation of PPAR-gamma mRNA level in mouse 3T3L1 cells at 0.2 mM after 2 hrs by RT-PCR analysis; type: functional, cell-based; settings: 3T3-L1
[6] = Downregulation of PPAR-gamma mRNA level in mouse 3T3L1 cells at 0.2 mM after 24 hrs by RT-PCR analysis; type: functional, cell-based; settings: 3T3-L1
[7] = system: 3T3-L1; assay: Activation of AMPK-mediated ACC in mouse 3T3L1 cells assessed as increase in phophorylated ACC level at 0.2 mM after 10 mins by western blot analysis; type: cell-based
In short: (§5)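 3T3-L1 cells in DMEM/10% FBS at 37 °C, 5% CO2, exposed for 10 min, 2 h or 24 h alongside a DMSO vehicle. Cells were lysed in RIPA with PMSF, Na3VO4, NaF and protease inhibitors. Lysates were run on SDS-PAGE and blotted to PVDF, blocked in 5% BSA, then probed with primary antibodies for 16 h at 4 °C and an HRP secondary. Bands were normalised to GAPDH, with the 10 min DMSO group set as 100%; n = 3.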

[8] = Downregulation of C/EBP beta mRNA level in mouse 3T3L1 cells at 0.2 mM after 24 hrs by RT-PCR analysis; type: functional, cell-based; settings: 3T3-L1
[9] = Downregulation of C/EBP alpha mRNA level in mouse 3T3L1 cells at 0.2 mM after 24 hrs by RT-PCR analysis; type: functional, cell-based; settings: 3T3-L1
[10] = system: 3T3-L1; assay: Activation of AMPK alpha in mouse 3T3L1 cells assessed as increase in phophorylated AMPK alpha at Thr 172 residue level at 0.2 mM after 10 mins by western blot analysis; type: cell-based; in short: as §5
[11] = Downregulation of C/EBP alpha mRNA level in mouse 3T3L1 cells at 0.2 mM after 2 hrs by RT-PCR analysis; type: functional, cell-based; settings: 3T3-L1
[12] = system: 3T3-L1; assay: Effect on LKB1 expression in mouse 3T3L1 cells at 0.2 mM after 10 mins, 2 and 24 hrs by western blot analysis; type: functional, cell-based; in short: as §5
[13] = Downregulation of SREBP-1c mRNA level in mouse 3T3L1 cells at 0.2 mM after 24 hrs by RT-PCR analysis; type: functional, cell-based; settings: 3T3-L1
[14] = system: 3T3-L1; assay: Activation of AMPK alpha in mouse 3T3L1 cells assessed as increase in phophorylated AMPK alpha at Thr 172 residue level at 0.2 mM after 24 hrs by western blot analysis; type: cell-based; in short: as §5
[15] = Downregulation of C/EBP delta mRNA level in mouse 3T3L1 cells at 0.2 mM after 24 hrs by RT-PCR analysis; type: functional, cell-based; settings: 3T3-L1
[16] = system: 3T3-L1; assay: Activation of AMPK-mediated ACC in mouse 3T3L1 cells assessed as increase in phophorylated ACC level at 0.2 mM after 24 hrs by western blot analysis; type: cell-based; in short: as §5
[17] = Decrease in triglyceride accumulation in mouse 3T3L1 cells at 1 uM for 3 days oil red O staining based microscopic analysis; type: functional, cell-based; settings: 3T3-L1; in short: as §1
[18] = system: 3T3-L1; assay: Inhibition of cell differentiation in mouse 3T3L1 cells assessed as delayed time point of cell contact inhibition at 5 uM for 9 days; type: functional; in short: as §3
[19] = system: HepG2; assay: Decrease in triglyceride level in human HepG2 cells at 1 uM after 24 hrs by GPO-POD assay in presence of 0.5 mM oleic acid sodium; type: functional; in short: as §4
[20] = system: 3T3-L1; assay: Inhibition of cell proliferation in mouse 3T3L1 cells at 5 uM for 9 days; type: functional, cell-based; in short: as §3
[21] = Decrease in triglyceride level in mouse 3T3L1 cells during all developmental stages at 5 uM for 9 days; type: functional, cell-based; settings: 3T3-L1; in short: as §2

`CN1CCN(c2nc(-c3[nH]c4ccccc4c3C=O)nc3ccccc23)CC1` showed an inhibition [1] of 81.6%.
For `O=c1[nH]c(-c2[nH]c3ccccc3c2/C=N/CCN2CCCC2)nc2ccccc12`, the inhibition [2] was “Active” and the Time [3] was 6 days.
For `O=Cc1c(-c2nc(NCCc3ccccc3)c3ccccc3n2)[nH]c2ccccc12`, the inhibition (INH) [4] was over 50%.
In the case of `NC(=O)c1ncn([C@@H]2O[C@H](COP(=O)(O)O)[C@@H](O)[C@H]2O)c1N`, the inhibition [5] is reported as “Active”, the inhibition [6] is reported as “Active” and the Activity [7] is reported as “Active”. The inhibition [8] was “Active”, the inhibition [9] was “Active” and the Activity [10] was “Active”. The inhibition [11] was “Active”, the Activity [12] was “inactive” and the inhibition [13] was “Active”. The Activity [14] was “Active”, the inhibition [15] was “Active” and the Activity [16] was “Active”.
With `O=Cc1c(-c2nc3ccccc3c(=O)[nH]2)[nH]c2ccccc12` the “inhibition (INH)” value [4] was 24.1%, the inhibition [1] was 20.1% and the inhibition [17] was 14.8%. For the same compound, the Time [18] was 5 days, the “inhibition (INH)” value [19] was 16.7% and the inhibition [20] was “Active”. The inhibition [21] was “Active”.
With `O=Cc1c(-c2nc(NCCCN3CCOCC3)c3ccccc3n2)[nH]c2ccccc12` the inhibition [2] was “Active” and the Time [3] was 6 days.
In the case of `CCN(CC)CCNc1nc(-c2[nH]c3ccccc3c2C=O)nc2ccccc12`, the inhibition (INH) [4] is reported as over 50%, the inhibition [1] is reported as 87.3% and the inhibition [19] is reported as “Active”.
In the case of `CN(C)CCCC/N=C/c1c(-c2nc3ccccc3c(=O)[nH]2)[nH]c2ccccc12`, the inhibition [2] is reported as “Active” and the Time [3] is reported as 6 days.
In the case of `O=Cc1c(-c2nc(NCCN3CCCCC3)c3ccccc3n2)[nH]c2ccccc12`, the inhibition (INH) [4] is reported as over 50%, the inhibition [2] is reported as “Active” and the inhibition [1] is reported as 87.2%. For the same compound, the inhibition [19] was “Active” and the Time [3] was 6 days.
In the case of `CN(C)CCNc1nc(-c2[nH]c3ccccc3c2C=O)nc2ccccc12`, the inhibition [1] is reported as 80.1% and the inhibition [19] is reported as “Active”.
Compound `CCN(CC)c1nc(-c2[nH]c3ccccc3c2C=O)nc2ccccc12` has an inhibition [1] of 82.2%.

Reference: ChEMBL document CHEMBL3734704, “Synthesis and Biological Evaluation of Novel Bouchardatine Derivatives as Potential Adipogenesis/Lipogenesis Inhibitors for Antiobesity Treatment” (J Med Chem, 2015)
